From ChEMBL document CHEMBL3091322 (J Med Chem, 2013)

Legend:
[1] = Displacement of [3H]nisoxetine from Sprague-Dawley rat brain frontal cortex NET by scintillation counting analysis; assay type: tissue-based
Outline: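 Frontal cortex membranes from male Sprague-Dawley rats incubated with 0.5 nM [3H]nisoxetine for 180 min at 0–4°C in pH 7.4 Tris/NaCl/KCl buffer. Desipramine used for nonspecific binding. Full concentration curves run for compounds giving >70% displacement at 10 µM. Filtration and scintillation counting; Ki calculated.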

[2] = target: T1, Sodium-dependent serotonin transporter (Homo sapiens, UniProt P31645); assay: biochemical; assay type: cell-based, COS-7
Target sequence in this assay (P31645 whole entry): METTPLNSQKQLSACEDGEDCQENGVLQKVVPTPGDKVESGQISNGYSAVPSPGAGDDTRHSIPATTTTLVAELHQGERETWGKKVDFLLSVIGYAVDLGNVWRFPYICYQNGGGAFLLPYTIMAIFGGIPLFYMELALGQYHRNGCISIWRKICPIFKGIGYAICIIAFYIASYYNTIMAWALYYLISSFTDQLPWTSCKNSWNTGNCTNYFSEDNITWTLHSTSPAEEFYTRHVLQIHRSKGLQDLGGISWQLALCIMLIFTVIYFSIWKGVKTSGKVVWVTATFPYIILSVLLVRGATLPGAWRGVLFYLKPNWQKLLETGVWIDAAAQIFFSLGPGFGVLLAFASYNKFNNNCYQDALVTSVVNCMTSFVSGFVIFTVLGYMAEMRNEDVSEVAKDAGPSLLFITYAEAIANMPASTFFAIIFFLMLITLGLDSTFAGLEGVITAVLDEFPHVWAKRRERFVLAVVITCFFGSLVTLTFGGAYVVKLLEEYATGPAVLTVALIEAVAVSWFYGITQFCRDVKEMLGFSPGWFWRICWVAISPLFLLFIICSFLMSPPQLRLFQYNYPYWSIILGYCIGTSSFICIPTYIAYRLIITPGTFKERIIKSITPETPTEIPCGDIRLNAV

Rattus norvegicus [3] = species: Rattus norvegicus; assay: Displacement of [3H]nisoxetine from Sprague-Dawley rat brain frontal cortex NET at 10 uM by scintillation counting analysis; assay type: tissue-based
Outline: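 Rat frontal cortex membranes (8 mg original wet weight) in Tris/NaCl/KCl buffer, pH 7.4, with 0.5 nM [3H]nisoxetine for 180 min at 0–4°C. Single test concentration of 10 µM. Nonspecific binding defined with desipramine. Filtration on GF/B filters, then scintillation counting. Result reported as percent displacement.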

[4] = target: T1, Sodium-dependent serotonin transporter; details: COS-7
Target sequence in this assay (P31645 whole entry, looked up): as the sequence (P31645 whole entry) above

[5] = target: Sodium-dependent serotonin transporter (Rattus norvegicus) (UniProt P31652); assay: Displacement of [3H]citalopram from Sprague-Dawley rat brain stem SERT site S1 at 10 uM by scintillation counting analysis; assay type: tissue-based
[6] = target: Sodium-dependent serotonin transporter (Rattus norvegicus, UniProt P31652); assay: Displacement of [3H]citalopram from Sprague-Dawley rat brain stem SERT site S1 by scintillation counting analysis
Rattus norvegicus [7] = species: Rattus norvegicus; assay: Selectivity ratio of Ki for Sprague-Dawley rat brain frontal cortex NET to Ki for Sprague-Dawley rat brain stem SERT; assay type: tissue-based

Chain of Sodium-dependent serotonin transporter (Rattus norvegicus) (P31652 whole entry): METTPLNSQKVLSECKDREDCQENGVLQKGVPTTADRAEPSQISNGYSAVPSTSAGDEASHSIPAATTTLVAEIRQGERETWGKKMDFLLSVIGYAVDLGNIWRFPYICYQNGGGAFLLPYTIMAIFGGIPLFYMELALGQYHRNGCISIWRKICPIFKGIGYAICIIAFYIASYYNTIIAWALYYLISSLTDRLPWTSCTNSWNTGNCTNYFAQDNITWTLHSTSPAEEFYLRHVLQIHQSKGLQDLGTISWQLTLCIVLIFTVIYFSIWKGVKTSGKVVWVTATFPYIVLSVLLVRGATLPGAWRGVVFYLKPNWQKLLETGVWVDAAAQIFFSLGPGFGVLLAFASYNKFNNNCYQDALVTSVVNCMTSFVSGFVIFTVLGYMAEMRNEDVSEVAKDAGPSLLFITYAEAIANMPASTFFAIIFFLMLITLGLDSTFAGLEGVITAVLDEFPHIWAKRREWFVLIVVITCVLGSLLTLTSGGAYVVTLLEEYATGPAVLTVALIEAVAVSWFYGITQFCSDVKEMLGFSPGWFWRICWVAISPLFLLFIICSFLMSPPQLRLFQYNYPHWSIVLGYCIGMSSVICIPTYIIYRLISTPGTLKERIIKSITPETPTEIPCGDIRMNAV
Chain of Sodium-dependent serotonin transporter (Rattus norvegicus, UniProt P31652) (P31652 whole entry): as above

Row | SMILES | Ki [1] [nM] | inhibition (Rattus norvegicus [3]) [%] | further results
1 | CN(C)CCCC1(c2ccc(-c3cccc(N)c3)cc2)OCc2cc(C#N)ccc21 (racemic) | 7020 |  | 
2 | CN(C)CCCC1(c2ccc(F)cc2)OCc2cc(/C=C/c3ccccc3)ccc21 (single isomer, unassigned; (+)) |  |  | IC50 [2]: 3400 nM
3 | CN(C)CCCC1(c2ccc(F)cc2)OCc2cc(C=O)ccc21 (racemic) |  | 46.1 | 
4 | CN(C)CCCC1(c2ccc(F)cc2)OCc2cc(CN3CCN(c4cccc(Cl)c4Cl)CC3)ccc21 (racemic) |  | 19.7 | 
5 | CN(C)CCCC1(c2ccc(F)cc2)OCc2cc(CNCc3coc4ccccc34)ccc21 (racemic) | 284 |  | 
6 | CN(C)CCCC1(c2ccc(F)cc2)OCc2cc(CNCc3ccc4ccccc4c3)ccc21 (racemic) | 653 |  | 
7 | CN(CCCCc1ccccc1)CCCC1(c2ccc(F)cc2)OCc2cc(C#N)ccc21 (racemic) | 448 |  | 
8 | CN(C)CCCC1(c2ccc(/C=C/c3ccccc3)cc2)OCc2cc(C#N)ccc21 (racemic) |  | 44 | T1/2 [4]: 44 min
9 | CN(C)CCCC1(c2ccc(F)cc2)OCc2cc(C(N)=O)ccc21 (racemic) | 123 |  | 
10 | CN(CCCC1(c2ccc(F)cc2)OCc2cc(C#N)ccc21)Cc1ccnc2ccccc12 (stereo not drawn) |  | 31.2 | 
11 | CN(C)CCCC1(c2ccc(F)cc2)OCc2cc(CN(C)C)ccc21 (racemic) |  | 21.9 | 
12 | CCCCN(C)CCCC1(c2ccc(F)cc2)OCc2cc(C#N)ccc21 (racemic) | 276 |  | inhibition [5]: > 70%; Ki [6]: 61.6 nM
13 | CN(CCCC1(c2ccc(F)cc2)OCc2cc(C#N)ccc21)Cc1c[nH]c2ccccc12 (racemic) | 1300 |  | 
14 | CN(CCCC1(c2ccc(F)cc2)OCc2cc(C#N)ccc21)Cc1ccncc1 (racemic) |  | 28.1 | 
15 | CN(C)CCCC1(c2ccc(F)cc2)OCc2cc(CNCc3ccc4c(c3)Cc3ccccc3-4)ccc21 (racemic) | 2330 |  | Ratio Ki (Rattus norvegicus [7]): 99; inhibition [5]: > 70%; Ki [6]: 23.6 nM
16 | CN(C)CCCC(O)(c1ccc(Br)cc1)c1ccc(C#N)cc1CO (racemic) |  | 17 | 
17 | CN(CCCC1(c2ccc(F)cc2)OCc2cc(C#N)ccc21)Cc1ccc(N(C)C)cc1 (racemic) | 1380 |  | 
18 | CN(C)CCCC1(c2ccc(F)cc2)COc2ccc(Br)cc21 (racemic) | 4970 |  | 
19 | CN(C)CCCC1(c2ccc(F)cc2)OCc2cc(CN3CCN(c4ccccc4)CC3)ccc21 (racemic) | 11100 |  | 
20 | CN(C)CCCC1(c2ccc(Br)cc2)OCc2cc(C#N)ccc21 (racemic) |  | 45 | 
21 | COc1ccccc1N1CCN(Cc2ccc3c(c2)COC3(CCCN(C)C)c2ccc(F)cc2)CC1 (racemic) |  | 39.7 | 

Row | SMILES | Ki [1] [nM] | inhibition (Rattus norvegicus [3]) [%] | further results
22 | CN(C)CCCC1(c2ccc(F)cc2)OCc2cc(-c3ccc(N)cc3)ccc21 (racemic) |  | 42 | 
23 | CN(CCCC1(c2ccc(F)cc2)OCc2cc(C#N)ccc21)C1CC=C(c2c[nH]c3ccccc23)CC1 (racemic) | 1020 |  | 
24 | CN(CCN)CCCC1(c2ccc(F)cc2)OCc2cc(C#N)ccc21 (racemic) |  | 20.2 | 
25 | CN(CCCC1(c2ccc(F)cc2)OCc2cc(C#N)ccc21)Cc1ccc2ccccc2c1 (racemic) | 272 |  | 
26 | CN(C)CCCC1(c2ccc(F)cc2)OCc2cc(CN)ccc21 (racemic) |  | 33.2 | 
27 | CN(CCCC1(c2ccc(F)cc2)OCc2cc(C#N)ccc21)Cc1coc2ccccc12 (racemic) | 265 |  | 
28 | COC(=O)c1ccc2c(c1)COC2(CCCN(C)C)c1ccc(F)cc1 (racemic) |  | 64.3 | 
29 | CN(C)CCCC1(c2ccc(F)cc2)OCc2cc(CNCc3ccc4c(c3)COC4(CCCN(C)C)c3ccc(F)cc3)ccc21 (racemic) |  | 66.9 | 
30 | COc1ccc2[nH]cc(CN(C)CCCC3(c4ccc(F)cc4)OCc4cc(C#N)ccc43)c2c1 (racemic) | 5090 |  | 
31 | CN(C)CCCC1(c2ccc(F)cc2)OCc2c(I)cccc21 (racemic) | 11300 |  | 
32 | CN(CCCC1(c2ccc(F)cc2)OCc2cc(C#N)ccc21)Cc1ccc2c(c1)Cc1ccccc1-2 (racemic) |  | 60.3 | inhibition [5]: > 70%; Ki [6]: 19 nM
33 | CN(C)CCCC1(c2ccc(F)cc2)OCc2cc(CN3CCOCC3)ccc21 (racemic) | > 80000 |  | inhibition [5]: > 70%; Ki [6]: 13.6 nM
34 | CN(C)CCCC1(c2ccc(F)cc2)OCc2cc(CN3CCCCC3)ccc21 (racemic) |  | 29.3 | 
35 | CN(CCCC1(c2ccc(F)cc2)OCc2cc(C#N)ccc21)Cc1csc2ccccc12 (racemic) |  | 62.9 | 
36 | CN(CCCC1(c2ccc(F)cc2)OCc2cc(C#N)ccc21)CC1CC1 (racemic) |  | 69.8 | 
37 | CN(C)CCCC1(c2ccc(F)cc2)OCc2cc(-c3ccc([N+](=O)[O-])cc3)ccc21 (racemic) | 8280 |  | 
38 | CCCN(C)CCCC1(c2ccc(F)cc2)OCc2cc(C#N)ccc21 (racemic) |  | 60.4 | inhibition [5]: > 70%; Ki [6]: 118 nM
39 | CN(C)CCCC1(c2ccc(-c3cccc(C#N)c3)cc2)OCc2cc(C#N)ccc21 (racemic) | 2800 |  | 
40 | CN(C)CCCC1(c2ccc(F)cc2)OCc2cc(CN(C)CCCC3(c4ccc(F)cc4)OCc4cc(C#N)ccc43)ccc21 (racemic) |  | 65.1 | 
41 | CN(CCCC1(c2ccc(F)cc2)OCc2cc(C#N)ccc21)CCc1ccccc1 (racemic) | 179 |  | IC50 [2]: 5300 nM; Ratio Ki (Rattus norvegicus [7]): 4.4; inhibition [5]: > 70%; Ki [6]: 40.9 nM
42 | CN(C)CCCC1(c2ccc(F)cc2)OCc2cc(/C=C/Cc3ccccc3)ccc21 (racemic) | 4750 |  | 
